KCNQ1 block – inhibitors of human KCNQ1 channel, primary screen, cell-based, thallium flux, high-throughput; Potassium voltage-gated channel subfamily KQT member 1 (Homo sapiens), P51787; CHO-K1 KCNQ1, FluxOR thallium flux fluorescence; active compounds read high; B-score at 10 µM; 310,000 tested, 1.3% active;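 active = compounds whose thallium flux B-score, printed positive for inhibition, exceeds three library SD while starting fluorescence stays within three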;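 also: channel opened by potassium depolarization with thallium stimulus after 20 min compound exposure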
KCNK3 inh – human KCNK3 channel inhibitors, primary screen, CHO cells, FluxOR thallium flux, B-score | Potassium channel subfamily K member 3 (Homo sapiens), O14649 | FluxOR fluorescence; active compounds read low | B-score at 10 µM | 340,000 tested, 0.84% active | AID 602410, 2012;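 active = B-score under library mean minus 4 SD, starting fluorescence ratio at most library mean plus 5 SD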;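 also: more negative B-score means stronger inhibition of thallium flux through KCNK3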
KCNK9 block – KCNK9 potassium channel inhibitors, primary screen, HEK293 cells, thallium flux. Potassium channel subfamily K member 9 (Homo sapiens), Q9NPC2. FluxOR thallium flux fluorescence; active compounds read low. B-score at 10 µM. 310,000 tested, 1.2% active;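 active = ratio B-score over 3 SD below the library mean, with starting fluorescence within 5 SD of its mean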;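 also: negative B-score means less thallium flux so channel inhibition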
Kir21 block – inhibitors of mouse Kir2.1 inward-rectifier potassium channel; Inward rectifier potassium channel 2 (Mus musculus), P35561; HEK293-Kir2.1, FluxOR thallium flux fluorescence; active compounds read low; B-score at 10 µM; 310,000 tested, 0.85% active; AID 1672, 2009;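 active = fluorescence ratio B-score at or below minus 3 SD of library scores, with starting-brightness B-score within 2 SD, cut at about -4.2 in these data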;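 also: channel flux triggered by added potassium and thallium sulfate stimulus; B-score of peak minus minimum fluorescence over baseline after thallium stimulus; more negative B-score means stronger Kir2.1 block with less thallium influx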
hERG rescue – hERG rescue from dofetilide block, primary screen, cell-based, CHO-hERG, FluxOR thallium flux, dofetilide IC70 | Voltage-gated inwardly rectifying potassium channel KCNH2 (Homo sapiens), Q12809 | dofetilide IC70 present | activation (rescue from dofetilide block), less the hit threshold, % at 10 µM | 310,000 tested, 0.51% active | AID 1511, 2009;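 active = activation above the mean of controls blocked by dofetilide plus 5 SD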;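 also: thallium influx through hERG after potassium depolarization seen as dye fluorescence rise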
Target sequence (Q12809 whole entry, looked up): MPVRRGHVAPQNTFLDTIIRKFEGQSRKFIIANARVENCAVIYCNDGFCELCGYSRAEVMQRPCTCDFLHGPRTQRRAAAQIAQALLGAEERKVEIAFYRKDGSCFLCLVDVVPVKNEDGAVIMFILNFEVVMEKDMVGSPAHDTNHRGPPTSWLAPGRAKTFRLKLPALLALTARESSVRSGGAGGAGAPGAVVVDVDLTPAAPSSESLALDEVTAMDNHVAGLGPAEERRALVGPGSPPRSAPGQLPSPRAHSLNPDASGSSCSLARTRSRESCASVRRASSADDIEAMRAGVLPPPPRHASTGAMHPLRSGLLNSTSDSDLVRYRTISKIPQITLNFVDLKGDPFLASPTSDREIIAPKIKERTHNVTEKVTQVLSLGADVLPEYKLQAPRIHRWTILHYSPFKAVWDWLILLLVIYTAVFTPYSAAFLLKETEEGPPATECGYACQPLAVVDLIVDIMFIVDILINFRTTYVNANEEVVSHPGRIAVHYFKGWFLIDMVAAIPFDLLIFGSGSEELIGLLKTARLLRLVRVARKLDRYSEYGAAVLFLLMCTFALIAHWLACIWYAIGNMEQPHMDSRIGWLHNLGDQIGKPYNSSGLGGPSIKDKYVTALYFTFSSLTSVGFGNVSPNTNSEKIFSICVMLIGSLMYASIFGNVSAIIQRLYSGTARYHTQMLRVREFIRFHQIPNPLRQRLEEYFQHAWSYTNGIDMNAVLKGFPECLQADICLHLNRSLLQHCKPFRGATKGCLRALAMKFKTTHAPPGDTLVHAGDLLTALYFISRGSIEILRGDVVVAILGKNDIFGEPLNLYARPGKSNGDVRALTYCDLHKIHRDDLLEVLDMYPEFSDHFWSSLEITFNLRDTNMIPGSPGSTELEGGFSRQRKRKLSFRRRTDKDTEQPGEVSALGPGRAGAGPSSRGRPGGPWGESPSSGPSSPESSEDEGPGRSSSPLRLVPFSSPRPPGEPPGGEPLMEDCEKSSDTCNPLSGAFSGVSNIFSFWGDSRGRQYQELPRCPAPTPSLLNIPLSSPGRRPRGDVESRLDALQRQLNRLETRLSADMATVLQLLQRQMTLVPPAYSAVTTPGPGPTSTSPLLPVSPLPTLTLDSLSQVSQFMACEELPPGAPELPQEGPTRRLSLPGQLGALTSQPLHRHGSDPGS
KCNQ1 act – potentiators or activators of KCNQ1 channel, primary screen, cell-based, thallium flux, high-throughput | Potassium voltage-gated channel subfamily KQT member 1 (Homo sapiens), P51787 | CHO-K1 KCNQ1, thallium flux FluxOR fluorescence; active compounds read high | B-score at 10 µM | 310,000 tested, 0.35% active | AID 2648, 2010;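 active = fluorescence ratio B-score, a plate-corrected score, at least three library SD, with initial intensity B-score within 5 SD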
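Doses: Single concentration per compound, DMSO matched to controls | Test system: KCNQ1-transfected CHO-K1 cells | Timing: 90 min dye loading and 20 min compound exposure, both at room temperature | Measured by: Kinetic FluxOR thallium fluorescence, 10-s 1-Hz baseline, 110-s post-stimulus read | Medium: Assay buffer with matched DMSO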
* marks the source's active call; other numbers are inactive results; i = inactive; . = no result given. A selection: hits, their analogues and other compounds. The true share with any hit is near 3.8%.

SMILES	KCNQ1 block	KCNK3 inh	KCNK9 block	Kir21 block	hERG rescue	KCNQ1 act
CCc1noc(C)c1C(=O)N1CCN(S(=O)(=O)c2ccc(C)cc2)CC1	i	i	i	-1.8	-15	i
Cc1c(C(=O)N2CCc3ccccc3C2)oc2ccc(S(=O)(=O)N3CCCCCC3)cc12	i	i	-6.8*	0.45	-18	i
CC(=O)Oc1ccc(C(=O)[C@H]2[C@H]3C(=O)N(c4ccc(C)cc4C)C(=O)[C@H]3[C@@H]3C=CC=NN32)cc1	i	i	i	-0.29	0	i
COc1ccc(Nc2nc(N)c3ccccc3n2)c(OC)c1	i	i	i	-5.1*	-4	i
C/C(=N\NC(=O)c1nnn(-c2nonc2N)c1CN(C)c1ccccc1)c1cccnc1	i	i	i	2	-3	i
CCc1cc2ccccc2nc1SCC(=O)N1CCN(C(=O)c2ccco2)CC1	i	i	i	-4.4*	-10	i
CCc1sc(C(=O)NCCCn2ccnc2)cc1Br	i	i	i	-0.27	-3	i
Cc1ccc(NC(=O)COc2cccc(Oc3ccccc3)c2)cc1S(=O)(=O)N1CCOCC1	.	-8.8*	.	.	.	.
O=Cc1ccc(N2N=C(c3ccccc3)CC2c2ccccc2)cc1 (centres undefined)	8*	i	i	0.08	-14	i
Cc1ccccc1C(=O)Nc1ccc(-c2nc3ccc(C(=O)c4ccccc4)cc3[nH]2)cc1	6*	i	i	-0.51	-24	i
NC(=O)CC(NC(=O)c1ccccc1)c1ccc(NCCN2CCCCC2)c([N+](=O)[O-])c1 (centres undefined)	i	i	i	-2	-1	i
CC(CCc1ccccc1)NC(=S)NC(=O)c1ccco1 (centres undefined)	i	i	i	0.27	25*	24*
Cc1cc(C)c2nc(N3CCCN(C(=O)c4cnccn4)CC3)c(C#N)cc2c1	i	i	i	-5*	-18	i
COCC(=O)N(C)C[C@H]1N[C@@](C)(C(=O)OC)[C@H]2C(=O)N(Cc3ccccc3)C(=O)[C@@H]12	.	i	.	.	.	.
CCN(CC(=O)Nc1cc(Cl)ccc1C)c1ncnc2sc(C)c(C)c12	i	i	-6.6*	0.01	-11	i
O=C(CSCc1ccc(Cl)cc1)Nc1ccc(O)cc1C(=O)O	i	i	i	1.9	-3	i
CC(C)(C)[C@H]1C=C(C(=O)N2CCN(Cc3ccc4c(c3)OCO4)CC2)O[C@@H](OCc2ccc(CO)cc2)C1	i	i	i	-1.2	-13	i
COc1ccc(OC)c(S(=O)(=O)N2CCC(C(=O)Nc3cccc(C)c3)CC2)c1	6*	i	-7.9*	1.8	-17	i
O=S(=O)(c1ccccc1)N1CCN(Cc2ccccc2)CC1	i	i	i	-0.23	1	i
Cc1cc(N2CCOCC2)nc(NCc2ccccc2)n1	i	i	i	0	-10	i
CCCn1c(=N)n(CC(O)c2ccc(C)cc2)c2ccccc21 (centres undefined)	i	i	i	-6*	-14	i
CCn1cc(CNC(=O)c2cccc([N+](=O)[O-])c2)c(C)n1	i	i	i	1.6	-5	i
CCN(CCN(C)C)C(=O)C1CCN(S(=O)(=O)c2c(C)noc2/C=C/c2ccccc2F)CC1	i	i	i	-5*	-9	i
O=C(Cc1n[nH]c(=O)c2ccccc12)OCC(=O)c1ccc(OC(F)F)cc1OC(F)F	i	i	i	0.09	-10	i
COc1cc(-c2nc3cccc(C)n3c2NCC2CCCO2)ccc1O (centres undefined)	i	i	i	-2	-39	i
SMILES	KCNQ1 block	KCNK3 inh	KCNK9 block	Kir21 block	hERG rescue	KCNQ1 act
COc1ccccc1/C=C(/C(=O)OCC(=O)NCc1ccccc1)c1ccccc1	7*	i	-8*	0.13	-12	i
O=C(NCc1nc2ccccc2[nH]1)C1=C[C@@H](c2ccc(C(F)(F)F)cc2)C[C@@H](OCc2ccc(CO)cc2)O1	i	i	i	-0.23	-22	i
CCCN(c1ccccc1F)S(=O)(=O)c1cc(-c2cc(C)no2)ccc1OC	i	i	-7.8*	-1.2	-16	i
COc1ccc(-n2c(SCC(=O)N(C)C3CCS(=O)(=O)C3)nc3ccc(O)cc3c2=O)cc1OC (centres undefined)	.	i	.	.	.	.
CCN1/C(=C/C(C)=C/c2sc3ccccc3[n+]2CC)Sc2ccccc21	i	-15*	i	1.8	-26	i
CCN(CC)C(=O)CN1CCN(Cc2ccc3c(c2)OCO3)CC1	i	i	i	0.2	-6	i
Cc1ccc(-c2csc(NC(=S)NC(=O)c3ccco3)n2)cc1	i	i	i	1	-5	28*
CN(Cc1cccc2cnccc12)C(=O)c1cc(COc2ccc(F)cc2F)on1	i	i	i	-0.94	-12	i
CCOC(=O)C1=C(N)Oc2ccc3ccccc3c2C1c1cccnc1 (centres undefined)	i	i	i	0.05	-6	i
Cc1ccc(CSCCNS(=O)(=O)c2ccc([N+](=O)[O-])cc2)cc1	i	i	i	-4.4*	-6	i
CC(C)C[C@@H](C(=O)N[C@@H](C(=O)O)c1ccccc1)N1C(=O)N2CCc3c([nH]c4ccccc34)[C@@]2(C)C1=O	i	i	i	0.04	-5	i
CC(C)(C)OC(=O)COc1cc(OCC(=O)OC(C)(C)C)c2c(=O)cc(-c3ccccc3)oc2c1	.	-9.1*	.	.	.	.
Cc1onc(-c2ccccc2)c1C(=O)N1CCCC(C(F)(F)F)C1 (centres undefined)	i	i	i	-0.11	-10	i
CCOc1c(O)ccc(/C=C2\SC(=S)NC2=O)c1[N+](=O)[O-]	i	i	i	1.1	-11	i
CNC(=O)CSc1nnc(-c2ccco2)n1-c1ccc(C)cc1	i	i	i	1.1	48*	i
COc1ccccc1Nc1nc(-c2ccccc2)nc2ccccc12	i	i	-7.2*	-0.25	-10	i
Cc1ccc(C)c(C(=O)Cn2c(NCCO)nc3ccccc32)c1	i	i	i	0.19	-8	i
CN(c1cccc(NC(=O)CN(c2cccc(Cl)c2)S(=O)(=O)c2ccc(Cl)cc2)c1)S(C)(=O)=O	i	i	-7.3*	-1.7	-3	i
Oc1oc(-c2cccc3ccccc23)nc1/C=N/c1nccs1	i	i	i	0.16	19*	12*
Cc1cc(C(=O)NC2CCCc3c2cnn3-c2ccc(C(C)(C)C)cc2)nn1C (centres undefined)	8*	i	i	-0.84	-23	i
COc1ccc(CCNc2oc(COc3ccccc3F)nc2C#N)cc1	i	i	i	-0.38	-13	i
NC(N)=N/N=C/c1ccccc1	i	i	i	-1.5	-9	i

Source: PubChem BioAssay (Johns Hopkins Ion Channel Center)
